Test results as given in publication PMC3419923 (The EMBO Journal, 2012).

System: PepTSt
Experiment: Kinetics of proton-driven glycylsarcosine uptake in PepTSt proteoliposomes
Assay type: biochemical, Streptococcus thermophilus
Conditions: proton-driven proteoliposome uptake, pH 6.5
How it was run: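 PepTSt proteoliposomes (1:40 protein:lipid, extruded 400 nm) loaded with 20 mM KPi pH 6.50, 100 mM K acetate, 2 mM MgSO4. Diluted 1:50 into 20 mM NaPIPES […], 2 mM MgSO4, 10 μM valinomycin, giving an inside-negative potential that drives H+/peptide uptake. 3H peptide added at varying concentrations, 25°C. Quenched with ice-cold LiCl, filtered, counted, and converted to molar amounts via standard curves.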

Substance: glycylsarcosine
- maximal rate of uptake, Vmax: 631 nmol min^−1 mg^−1 PepTSt
